# From ChEMBL document CHEMBL1151915, “Structure-activity relationship studies of small-molecule inhibitors of Wnt response” (Bioorg Med Chem Lett, 2009)
# The source made the active and inactive calls. The calls are words filed in the database; no cut-off is given here.
# Columns and labels:
# [1] = Half life in mouse blood; format: ADME, tissue-based
# Summary of the method: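 Compound at 2 μM incubated in whole blood from C57BL/6 mice; incubation stopped at set time points by adding methanol; saline or buffer incubations run as controls.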
# [2] = Half life in mouse liver S9 fraction; format: ADME, subcellular
# [3] = Half life in mouse hepatocytes; format: ADME, cell-based, Liver, Hepatocyte
# Summary of the method: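 Cryopreserved murine CD1 hepatocytes (10^5 cells) incubated with 2 μM compound; reactions stopped at set time points with methanol; saline or buffer incubations served as controls.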
# Danio rerio = species: Danio rerio; test: Inhibition of fin regeneration in zebrafish; format: functional
half-life [1] [min],half-life [2] [min],half-life [3] [min],SMILES,MIC (Danio rerio) [µM],inhibition (Danio rerio)
60,20,20,O=C(Nc1cccc2cccnc12)c1ccc(N2C(=O)[C@@H]3[C@H](C2=O)[C@@H]2C=C[C@H]3C2)cc1,0.5,–
–,–,10,COc1ccccc1NC(=O)c1ccc(N2C(=O)[C@@H]3[C@H](C2=O)[C@@H]2C=C[C@H]3C2)cc1,–,–
–,–,60,O=C(Nc1ccc(F)cc1)c1ccc(N2C(=O)[C@@H]3[C@H](C2=O)[C@@H]2C=C[C@H]3C2)cc1,–,–
–,–,–,O=C(Nc1ccc(F)cc1F)c1ccc(N2C(=O)[C@@H]3[C@H](C2=O)[C@@H]2C=C[C@H]3C2)cc1,–,Active
